What was measured:
[1] = tested on: calcitonin receptor (CTR); assay: Whole cell radioligand competition binding with 125I-sCT; parameters: species or system human; details: competition with 125I-sCT(8-32), N130D mutant; five independent experiments
Procedure, shortened: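 Cos7 cells in DMEM/10% FBS, transiently transfected with PEI (DNA:PEI 1:6 in 150mM NaCl, 15 min) and seeded at 3 × 10⁴/well for 48 h at 37°C, 5% CO₂. Total binding: 0.05 nM ¹²⁵I-sCT(8-32) alone. Nonspecific binding: co-incubation with 1 μM sCT(8-32). Each experiment normalised to its own specific binding.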

[2] = tested on: HA-FLAG-3C-CTR-3C-8xHis CTR with Gs protein heterotrimer; assay: [35S]GTPγS binding on CTR expressed in insect cells; type: biochemical, human; details: insect cell membranes, absence and presence of Gs heterotrimer; four independent experiments
[3] = tested on: calcitonin receptor (CTR); assay: cAMP accumulation in transfected COS7 or 3T3-FlpIn cells; type: cell-based, human
Procedure, shortened: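 COS7 or 3T3-FlpIn cells transfected with PEI (DNA:PEI 1:6 in 150mM NaCl, 15 min), plated at 3 × 10⁴/well and held 48 h at 37°C, 5% CO₂. Signals converted to cAMP using a parallel standard curve, then normalised to 100 μM forskolin within each cell line. For efficacy, Black-Leff operational model (Logτ_c) applied, corrected for cell-surface expression.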

[4] = tested on: calcitonin receptor (CTR); assay: ERK1/2 phosphorylation; type: cell-based, human; details: H302A mutant, 3T3-FlpIn cells; four independent experiments in duplicate
Procedure, shortened: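 3T3-FlpIn cells grown in DMEM with 10% v/v FBS at 37°C. Transient transfection used PEI; DNA and PEI in 150mM NaCl were combined 1:6 and left 15 min before adding to the cell suspension. Cells were plated at 3 × 10⁴/well and held 48 h at 37°C, 5% CO₂ before the pERK1/2 AlphaScreen read.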

CTR = details: cited from earlier work
[5] = cell surface ELISA to N-terminal epitope tag; details: glycan lost; control: WT CTR

salmon calcitonin [sCT]
sCT affinity at N130D CTR compared to WT [1]: reduced affinity
G protein activation via GTPγS binding, sCT concentration response [2]: can robustly activate Gs
sCT-mediated cAMP efficacy at Δ414 CTR ([3]; COS7 cells, truncation after Trp413, 5 independent experiments in duplicate): no effect on receptor function
sCT potency in cAMP production at H302A CTR ([3]; H302A mutant, 3T3-FlpIn cells, four independent experiments in duplicate): reduced potency
sCT potency in cAMP accumulation at N130D CTR relative to WT ([3]; N130D mutant, five independent experiments): reduce the potency
sCT potency in phosphorylation of ERK1/2 at H302A CTR [4]: reduced potency
off-rate (CTR): very slow off-rate

B1: calcitonin receptor (CTR): N28D (protein)
parent chain: MRFTFTSRCLALFLLLNHPTPILPAFSNQTYPTIEPKPFLYVVGRKKMMDAQYKCYDRMQQLPAYQGEGPYCNRTWDGWLCWDDTPAGVLSYQFCPDYFPDFDPSEKVTKYCDEKGVWFKHPENNRTWSNYTMCNAFTPEKLKNAYVLYYLAIVGHSLSIFTLVISLGIFVFFRSLGCQRVTLHKNMFLTYILNSMIIIIHLVEVVPNGELVRRDPVSCKILHFFHQYMMACNYFWMLCEGIYLHTLIVVAVFTEKQRLRWYYLLGWGFPLVPTTIHAITRAVYFNDNCWLSVETHLLYIIHGPVMAALVVNFFFLLNIVRVLVTKMRETHEAESHMYLKAVKATMILVPLLGIQFVVFPWRPSNKMLGKIYDYVMHSLIHFQGFFVATIYCFCNNEVQTTVKRQWAQFKIQWNQRWGRRPSNRSARAAAAAAEAGDIPIYICHQELRNEPANNQGEESAEIIPLNIIEQESSA
expression_or_secretion [5]: no change

B2: calcitonin receptor (CTR): N125D (protein)
parent chain: B1 parent chain
expression_or_secretion [5]: no change

B3: calcitonin receptor (CTR): N73D (protein)
parent chain: B1 parent chain
expression_or_secretion [5]: no change

B4: calcitonin receptor (CTR): N130D (protein)
parent chain: B1 parent chain
expression_or_secretion [5]: no change

From article PMC5832441 (Nature, 2017)
